Activity calls are given as the source filed them. The calls are words filed in the database; no cut-off is given here.
Legend:
Nakaseomyces glabratus = experiment: Antimicrobial activity against Candida glabrata; type: functional, organism-based
COLO357 = experiment: Antitumor activity against human Colo357 cells assessed as reduction of viability at 10 ug/ml; type: functional
Outline: (§1)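 Viability was measured in the pancreatic tumor lines Colo357 and Panc89 and the colon tumor line HT29, with compound present at a final concentration of 10 µg/mL. The read-out is percent reduction in cell viability.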

HT-29 = experiment: Antitumor activity against human HT29 cells assessed as reduction of viability at 10 ug/ml; type: functional; outline: as §1
Escherichia coli = experiment: Antimicrobial activity against Escherichia coli; type: functional, organism-based
Pseudomonas fluorescens = experiment: Antimicrobial activity against Pseudomonas fluorescens; type: functional, organism-based
[1] = Antitumor activity against human Panc89 cells assessed as reduction of viability at 10 ug/ml; type: functional; outline: as §1

| SMILES | Activity (Nakaseomyces glabratus) | Activity (COLO357) [%] | Activity (HT-29) [%] | Activity (Escherichia coli) | Activity (Pseudomonas fluorescens) | Activity [1] [%] |
| --- | --- | --- | --- | --- | --- | --- |
| CCCCCCC(C)[C@@H]1CC(=O)NCC(=O)N[C@@H](C(C)C)C(=O)N[C@H](CC(C)C)C(=O)N[C@@H](C)C(=O)N[C@@H](Cc2ccccc2)C(=O)O1 (some centres not stated) [SCOPULARIDE A] | inactive | 36 | 37 | inactive | inactive | 42 |
| CCCCC(C)[C@@H]1CC(=O)NCC(=O)N[C@@H](C(C)C)C(=O)N[C@H](CC(C)C)C(=O)N[C@@H](C)C(=O)N[C@@H](Cc2ccccc2)C(=O)O1 (some centres not stated) [SCOPULARIDE B] | inactive | 26 | 24 | inactive | inactive | 49 |
